Assay results published in ChEMBL document CHEMBL4689842, “EUbOPEN Chemogenomics Library wave 1” (2021).

Tested on: HEK-293T
Assay: Multiplex assay against HEK293T;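 as to Population Tubulin-Different-Phenotype (%): share of the cells with healthy nuclei that show this phenotype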
Type: toxicity, cell-based
Details: human
Summary of the method: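 At seeding, live cells were stained with Hoechst33342, BioTracker Green Microtubule Cytoskeleton Dye, MitoTracker Red and Annexin V Alexa Fluor 680. After compound addition they were imaged on a CQ1 microscope at 37°C and 5% CO2, and CellPathfinder machine-learning gating sorted them into Hoechst high-intensity objects or normal cells, with normal cells further split into healthy, pyknosed or fragmented nuclei and pyknosed cells into mitotic or apoptotic. Tubulin, mitochondrial-mass and membrane-permeability phenotypes are given as per cents of cells with healthy nuclei.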

[1] = 12 h, 1 µM, compound concentration 1 uM, replicate 1
[2] = 12 h, 1 µM, compound concentration 1 uM, replicate 2
[3] = 12 h, 10 µM, compound concentration 10 uM, replicate 1
[4] = 12 h, 10 µM, compound concentration 10 uM, replicate 2
[5] = 24 h, 1 µM, compound concentration 1 uM, replicate 1
[6] = 24 h, 1 µM, compound concentration 1 uM, replicate 2
[7] = 24 h, 10 µM, compound concentration 10 uM, replicate 1
[8] = 24 h, 10 µM, compound concentration 10 uM, replicate 2
[9] = 48 h, 1 µM, compound concentration 1 uM, replicate 1
[10] = 48 h, 1 µM, compound concentration 1 uM, replicate 2
[11] = 48 h, 10 µM, compound concentration 10 uM, replicate 1
[12] = 48 h, 10 µM, compound concentration 10 uM, replicate 2

## CCCSc1nc(N[C@@H]2C[C@H]2c2ccc(F)c(F)c2)c2nnn([C@@H]3C[C@H](OCCO)[C@@H](O)[C@H]3O)c2n1 [TICAGRELOR]
[1]
  Population Apoptotic (%): 56%
  Population Fragmented Nuclei (%): 19%
  Population Healthy Nuclei (%): 35%
  Population Hoechst High Intensity Objects (%): 18%
  Population Membrane Permeable-Phenotype (%): 4%
  Population Mitochondria Different-Phenotype (%): 89%
  Population Mitotic Cells (%): 43%
  Population Normal (%): 81%
  Population Pyknosed Nuclei (%): 45%
  Population Tubulin-Different-Phenotype (%): 54%
  Total Cell Count: 167
[2]
  Population Apoptotic (%): 9%
  Population Fragmented Nuclei (%): 3%
  Population Healthy Nuclei (%): 49%
  Population Hoechst High Intensity Objects (%): 3%
  Population Membrane Permeable-Phenotype (%): 10%
  Population Mitochondria Different-Phenotype (%): 21%
  Population Mitotic Cells (%): 90%
  Population Normal (%): 96%
  Population Pyknosed Nuclei (%): 46%
  Population Tubulin-Different-Phenotype (%): 27%
  Total Cell Count: 190
[3]
  Population Apoptotic (%): 68%
  Population Fragmented Nuclei (%): 34%
  Population Healthy Nuclei (%): 4%
  Population Hoechst High Intensity Objects (%): 20%
  Population Membrane Permeable-Phenotype (%): 14%
  Population Mitochondria Different-Phenotype (%): 85%
  Population Mitotic Cells (%): 31%
  Population Normal (%): 79%
  Population Pyknosed Nuclei (%): 60%
  Population Tubulin-Different-Phenotype (%): 85%
  Total Cell Count: 178
[4]
  Population Apoptotic (%): 85%
  Population Fragmented Nuclei (%): 6%
  Population Healthy Nuclei (%): 26%
  Population Hoechst High Intensity Objects (%): 4%
  Population Membrane Permeable-Phenotype (%): 2%
  Population Mitochondria Different-Phenotype (%): 95%
  Population Mitotic Cells (%): 14%
  Population Normal (%): 95%
  Population Pyknosed Nuclei (%): 66%
  Population Tubulin-Different-Phenotype (%): 93%
  Total Cell Count: 176
[5]
  Population Apoptotic (%): 46%
  Population Fragmented Nuclei (%): 23%
  Population Healthy Nuclei (%): 32%
  Population Hoechst High Intensity Objects (%): 18%
  Population Membrane Permeable-Phenotype (%): 2%
  Population Mitochondria Different-Phenotype (%): 75%
  Population Mitotic Cells (%): 53%
  Population Normal (%): 81%
  Population Pyknosed Nuclei (%): 44%
  Population Tubulin-Different-Phenotype (%): 45%
  Total Cell Count: 181
[6]
  Population Apoptotic (%): 18%
  Population Fragmented Nuclei (%): 4%
  Population Healthy Nuclei (%): 62%
  Population Hoechst High Intensity Objects (%): 3%
  Population Membrane Permeable-Phenotype (%): 7%
  Population Mitochondria Different-Phenotype (%): 28%
  Population Mitotic Cells (%): 81%
  Population Normal (%): 96%
  Population Pyknosed Nuclei (%): 33%
  Population Tubulin-Different-Phenotype (%): 48%
  Total Cell Count: 257
[7]
  Population Apoptotic (%): 76%
  Population Fragmented Nuclei (%): 35%
  Population Healthy Nuclei (%): 6%
  Population Hoechst High Intensity Objects (%): 21%
  Population Mitochondria Different-Phenotype (%): 77%
  Population Mitotic Cells (%): 23%
  Population Normal (%): 78%
  Population Pyknosed Nuclei (%): 57%
  Population Tubulin-Different-Phenotype (%): 88%
  Total Cell Count: 178
[8]
  Population Apoptotic (%): 89%
  Population Fragmented Nuclei (%): 4%
  Population Healthy Nuclei (%): 26%
  Population Hoechst High Intensity Objects (%): 7%
  Population Membrane Permeable-Phenotype (%): 0%
  Population Mitochondria Different-Phenotype (%): 95%
  Population Mitotic Cells (%): 10%
  Population Normal (%): 92%
  Population Pyknosed Nuclei (%): 69%
  Population Tubulin-Different-Phenotype (%): 95%
  Total Cell Count: 182
[9]
  Population Apoptotic (%): 55%
  Population Fragmented Nuclei (%): 23%
  Population Healthy Nuclei (%): 40%
  Population Hoechst High Intensity Objects (%): 12%
  Population Membrane Permeable-Phenotype (%): 3%
  Population Mitochondria Different-Phenotype (%): 51%
  Population Mitotic Cells (%): 44%
  Population Normal (%): 87%
  Population Pyknosed Nuclei (%): 36%
  Population Tubulin-Different-Phenotype (%): 50%
  Total Cell Count: 216
[10]
  Population Apoptotic (%): 11%
  Population Fragmented Nuclei (%): 5%
  Population Healthy Nuclei (%): 78%
  Population Hoechst High Intensity Objects (%): 4%
  Population Membrane Permeable-Phenotype (%): 4%
  Population Mitochondria Different-Phenotype (%): 12%
  Population Mitotic Cells (%): 88%
  Population Normal (%): 95%
  Population Pyknosed Nuclei (%): 16%
  Population Tubulin-Different-Phenotype (%): 31%
  Total Cell Count: 492
[11]
  Population Apoptotic (%): 81%
  Population Fragmented Nuclei (%): 38%
  Population Healthy Nuclei (%): 3%
  Population Hoechst High Intensity Objects (%): 24%
  Population Membrane Permeable-Phenotype (%): 50%
  Population Mitochondria Different-Phenotype (%): 75%
  Population Mitotic Cells (%): 18%
  Population Normal (%): 75%
  Population Pyknosed Nuclei (%): 58%
  Population Tubulin-Different-Phenotype (%): 75%
  Total Cell Count: 173
[12]
  Population Apoptotic (%): 92%
  Population Fragmented Nuclei (%): 7%
  Population Healthy Nuclei (%): 29%
  Population Hoechst High Intensity Objects (%): 5%
  Population Membrane Permeable-Phenotype (%): 2%
  Population Mitochondria Different-Phenotype (%): 97%
  Population Mitotic Cells (%): 7%
  Population Normal (%): 94%
  Population Pyknosed Nuclei (%): 63%
  Population Tubulin-Different-Phenotype (%): 86%
  Total Cell Count: 164

## COc1ccc(-c2ccc3ncc4c(c3c2)n(-c2ccc(N3CCNCC3)c(C(F)(F)F)c2)c(=O)n4C)cn1.O=C(O)/C=C\C(=O)O [BGT-226]
[1]
  Population Apoptotic (%): 70%
  Population Fragmented Nuclei (%): 22%
  Population Healthy Nuclei (%): 2%
  Population Hoechst High Intensity Objects (%): 25%
  Population Mitochondria Different-Phenotype (%): 87%
  Population Mitotic Cells (%): 29%
  Population Normal (%): 74%
  Population Pyknosed Nuclei (%): 74%
  Population Tubulin-Different-Phenotype (%): 87%
  Total Cell Count: 358
[2]
  Population Apoptotic (%): 78%
  Population Fragmented Nuclei (%): 8%
  Population Healthy Nuclei (%): 6%
  Population Hoechst High Intensity Objects (%): 10%
  Population Membrane Permeable-Phenotype (%): 0%
  Population Mitochondria Different-Phenotype (%): 100%
  Population Mitotic Cells (%): 21%
  Population Normal (%): 89%
  Population Pyknosed Nuclei (%): 84%
  Population Tubulin-Different-Phenotype (%): 90%
  Total Cell Count: 162
[3]
  Population Apoptotic (%): 72%
  Population Fragmented Nuclei (%): 28%
  Population Healthy Nuclei (%): 0%
  Population Hoechst High Intensity Objects (%): 28%
  Population Membrane Permeable-Phenotype (%): 50%
  Population Mitochondria Different-Phenotype (%): 50%
  Population Mitotic Cells (%): 27%
  Population Normal (%): 71%
  Population Pyknosed Nuclei (%): 70%
  Population Tubulin-Different-Phenotype (%): 100%
  Total Cell Count: 306
[4]
  Population Apoptotic (%): 96%
  Population Fragmented Nuclei (%): 51%
  Population Healthy Nuclei (%): 7%
  Population Hoechst High Intensity Objects (%): 45%
  Population Membrane Permeable-Phenotype (%): 11%
  Population Mitochondria Different-Phenotype (%): 16%
  Population Mitotic Cells (%): 3%
  Population Normal (%): 54%
  Population Pyknosed Nuclei (%): 41%
  Population Tubulin-Different-Phenotype (%): 66%
  Total Cell Count: 454
[5]
  Population Apoptotic (%): 70%
  Population Fragmented Nuclei (%): 27%
  Population Healthy Nuclei (%): 2%
  Population Hoechst High Intensity Objects (%): 20%
  Population Membrane Permeable-Phenotype (%): 12%
  Population Mitochondria Different-Phenotype (%): 75%
  Population Mitotic Cells (%): 29%
  Population Normal (%): 79%
  Population Pyknosed Nuclei (%): 69%
  Population Tubulin-Different-Phenotype (%): 75%
  Total Cell Count: 358
[6]
  Population Apoptotic (%): 84%
  Population Fragmented Nuclei (%): 9%
  Population Healthy Nuclei (%): 9%
  Population Hoechst High Intensity Objects (%): 8%
  Population Membrane Permeable-Phenotype (%): 7%
  Population Mitochondria Different-Phenotype (%): 92%
  Population Mitotic Cells (%): 15%
  Population Normal (%): 91%
  Population Pyknosed Nuclei (%): 81%
  Population Tubulin-Different-Phenotype (%): 92%
  Total Cell Count: 169
[7]
  Population Apoptotic (%): 77%
  Population Fragmented Nuclei (%): 38%
  Population Healthy Nuclei (%): 0%
  Population Hoechst High Intensity Objects (%): 35%
  Population Membrane Permeable-Phenotype (%): 0%
  Population Mitochondria Different-Phenotype (%): 0%
  Population Mitotic Cells (%): 22%
  Population Normal (%): 64%
  Population Pyknosed Nuclei (%): 61%
  Population Tubulin-Different-Phenotype (%): 0%
  Total Cell Count: 317
[8]
  Population Apoptotic (%): 98%
  Population Fragmented Nuclei (%): 48%
  Population Healthy Nuclei (%): 15%
  Population Hoechst High Intensity Objects (%): 46%
  Population Membrane Permeable-Phenotype (%): 25%
  Population Mitochondria Different-Phenotype (%): 28%
  Population Mitotic Cells (%): 1%
  Population Normal (%): 53%
  Population Pyknosed Nuclei (%): 35%
  Population Tubulin-Different-Phenotype (%): 77%
  Total Cell Count: 422
[9]
  Population Apoptotic (%): 74%
  Population Fragmented Nuclei (%): 38%
  Population Healthy Nuclei (%): 1%
  Population Hoechst High Intensity Objects (%): 21%
  Population Membrane Permeable-Phenotype (%): 0%
  Population Mitochondria Different-Phenotype (%): 100%
  Population Mitotic Cells (%): 25%
  Population Normal (%): 78%
  Population Pyknosed Nuclei (%): 60%
  Population Tubulin-Different-Phenotype (%): 100%
  Total Cell Count: 380
[10]
  Population Apoptotic (%): 84%
  Population Fragmented Nuclei (%): 10%
  Population Healthy Nuclei (%): 18%
  Population Hoechst High Intensity Objects (%): 11%
  Population Membrane Permeable-Phenotype (%): 3%
  Population Mitochondria Different-Phenotype (%): 88%
  Population Mitotic Cells (%): 15%
  Population Normal (%): 88%
  Population Pyknosed Nuclei (%): 71%
  Population Tubulin-Different-Phenotype (%): 85%
  Total Cell Count: 166
[11]
  Population Apoptotic (%): 85%
  Population Fragmented Nuclei (%): 45%
  Population Healthy Nuclei (%): 0%
  Population Hoechst High Intensity Objects (%): 42%
  Population Membrane Permeable-Phenotype (%): 0%
  Population Mitochondria Different-Phenotype (%): 0%
  Population Mitotic Cells (%): 14%
  Population Normal (%): 57%
  Population Pyknosed Nuclei (%): 54%
  Population Tubulin-Different-Phenotype (%): 0%
  Total Cell Count: 360
[12]
  Population Apoptotic (%): 98%
  Population Fragmented Nuclei (%): 53%
  Population Healthy Nuclei (%): 22%
  Population Hoechst High Intensity Objects (%): 44%
  Population Membrane Permeable-Phenotype (%): 14%
  Population Mitochondria Different-Phenotype (%): 48%
  Population Mitotic Cells (%): 1%
  Population Normal (%): 55%
  Population Pyknosed Nuclei (%): 24%
  Population Tubulin-Different-Phenotype (%): 75%
  Total Cell Count: 397
